XiGFP reactiv – reactivates the inactive X chromosome in mouse fibroblasts; XiGFP mouse fibroblasts, % GFP-positive cells imaging, 3 d; cells co-treated with 5-aza-dC sensitizer; scaled so ellipticine positive control = 100%; activation, % at 7.58 µM; actives 0.055% (n = 360,000);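 active means mean normalized replicate activation at least 10% and every replicate at or above 10%; inconclusive means only one of the two criteria met; inactive means mean below 10% and not all replicates reach 10%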;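 further: 0% = median of on-plate neutral control wells and 100% = ellipticine 6 µM median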
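System: XiGFP fibroblasts, SV40-immortalized. Medium: DMEM plus 5-aza-dC sensitizer. Doses: single point. Timing: 3 d treatment, 15 min room-temperature fixation. Control set: ellipticine 6 µM.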
Cneo AK release – Cryptococcus neoformans lysis via adenylate kinase release; lysis activity, % at 15 µM; actives 0.2% (n = 360,000); C. neoformans lysis, adenylate kinase release luminescence, 4 h; normalised: neutral wells 0, clomiphene wells 100;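 active means mean lysis activity across replicates of at least 80%, whatever share of replicates individually reach that level; inactive means mean lysis activity below 80%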
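Assay system: Cryptococcus neoformans yeast cells / Dosing: single-point compound dose / Timing: 4 h at 37 °C static, read 1 h later / Measured by: luminescence of released adenylate kinase using an AK detection reagent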
DENV2 CPE rescue – DENV2-induced cell death inhibition. DENV2-infected cells, cytopathic effect rescue, plate reader. CPE inhibition, % at 9.99 µM. actives 1.7% (n = 350,000). AID 651640; in the data active means CPE inhibition above about 20%, passing the limit was not always enough; inconclusive means no clear call, values can overlap the other calls; tested in BHK-21 cells;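 further: 0% = median of neutral control wells and 100% = median of positive control wells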
Statin myotox sup – suppression of simvastatin myotoxicity; C2C12 myotubes + simvastatin, ATP luminescence, 48 h; scaled: DMSO 0, geranylgeraniol control 100; rescue of ATP level, % at 7.49 µM; actives 0.78% (n = 330,000);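 active means mean ATP rescue above about 67%, or every replicate alone reaching that limit, limit read from the data, passing the limit was not always enough; inconclusive means no clear call, values can overlap the other calls; inactive means mean under the limit and some replicate under it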;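 further: myotubes were challenged with 10 µM simvastatin during compound exposure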
* hit, by the source's call; ? = inconclusive; . = no result given. Rows were chosen to be rich in hits. Some 2.1% of all compounds tested hit in one or more screens of this group.

SMILES	XiGFP reactiv	Cneo AK release	DENV2 CPE rescue	Statin myotox sup
CC(C)NC(=O)N1CCCCN2[C@H](C1)[C@H](c1ccc(C#Cc3ccccc3)cc1)[C@@H]2CO	0	0	13	.
CC1(C)Cc2c(C#N)c(N3CCN(C(=O)c4ccco4)CC3)nc(-c3ccco3)c2CS1	.	-3	.	121*
C/C=C/c1ccc2c(c1)[C@H]1[C@H](CCN1C(=O)c1ccc(F)cc1)[C@H](CO)N2	0	.	-16	.
COc1ccc(NC(=O)N(C)C[C@@H]2OCCCC[C@@H](C)Oc3ccc(NC(=O)Nc4ccccc4)cc3C(=O)N([C@H](C)CO)C[C@@H]2C)cc1	0	10	39*	.
COC(=O)COc1cc(C)cc2oc(=O)c(CC(=O)OC)c(C)c12	.	-1	.	108*
CC(=O)n1cc([C@@H]2C=C(C(=O)N3CCN(Cc4ccccc4)CC3)O[C@H](OCc3ccc(CO)cc3)C2)c2ccccc21	0	0	-12	86*
COc1ccc(/C=C/C2=NC(=C\N(C)C)/C(=O)O2)cc1	.	-4	.	114*
C[C@H](CO)N1C[C@H](C)[C@@H](CN(C)Cc2ccccc2)OCCCC[C@H](C)Oc2ccc(NC(=O)NC3CCCCC3)cc2C1=O	-1	52	5	.
COc1cccc(-c2cn(CC[C@H]3CC[C@@H](NC(C)=O)[C@@H](CO)O3)nn2)c1	0	-1	-4	-3
COc1ccc(C2CC(c3c(O)cc(C)oc3=O)=NCCS2)c(OC)c1 (stereo not given)	.	-2	.	117*
COCCCNc1oc(-c2ccccc2F)nc1C#N	0	0	25*	-32
CCN1[C@H](C(=O)Nc2ccccc2)[C@@H](CO)[C@@H]2Cn3c(ccc(-c4ccccc4)c3=O)[C@@H]21	0	1	-4	20
O=C(C[C@@H]1CC[C@@H]2[C@H](COC[C@H](O)CN2Cc2ccc(Cl)cc2)O1)NCc1cccc(F)c1	1	2	10	36
CC(=O)c1cccc(NC(=O)N2CCCC2C(=O)Nc2cc(C)ccc2C)c1 (stereo not given)	.	-2	.	115*
CO[C@@H]1CN(C)C(=O)c2ccc(NC(=O)c3cccc(F)c3)cc2OC[C@H](C)NC[C@@H]1C	0	0	24*	-15
CC(=O)Nc1ccc(NC(=O)CSc2ccc(-c3cccnc3)nn2)cc1	0	1	2	-1
CN(C1CCCCC1)S(=O)(=O)c1cccc(C(=O)Nc2ccccn2)c1	0	0	8	-8
CCCC(=O)Nc1ccc2c(c1)C(=O)N(C)[C@H]1CC[C@@H](CC(=O)N3CCc4ccccc4C3)O[C@@H]1CO2	0	0	-7	11
Cc1noc(C)c1NC(=O)Nc1ccc2c(c1)CC(=O)N([C@H](C)CO)C[C@H](C)[C@H](CN(C)C(=O)Nc1ccccc1)O2	2	1	20*	17
CCC1(CC)Cc2ccccc2-c2[nH]c(=S)[nH]c(=O)c21	0	.	0	.
C[C@H](CO)N1C[C@H](C)[C@H](CN(C)S(=O)(=O)c2ccc(Cl)cc2)OCCCC[C@H](C)Oc2ccc(NC(=O)NC3CCCCC3)cc2C1=O	0	-4	50*	.
O=S(=O)(Nc1ccccc1)c1cccc2nonc12	0	0	-3	3
CCNC(=O)C[C@@H]1CC[C@H]2[C@@H](COc3ccc(NC(=O)c4cccs4)cc3C(=O)N2C)O1	0	-3	-4	0
C[C@@H]1CN([C@@H](C)CO)C(=O)c2cc(C#CC3CCCC3)cnc2O[C@@H]1CN(C)C(=O)c1ccncc1	0	-1	0	-8
C[C@H]1CN([C@@H](C)CO)C(=O)Cc2cc(NC(=O)Nc3cccc4ccccc34)ccc2O[C@H]1CN(C)S(=O)(=O)c1cccs1	0	101*	.	24
SMILES	XiGFP reactiv	Cneo AK release	DENV2 CPE rescue	Statin myotox sup
C[C@@H]1CN([C@H](C)CO)C(=O)c2cccc(NS(=O)(=O)c3ccccc3)c2O[C@H]1CN(C)C(=O)NC1CCCCC1	-1	-1	12	12
Cc1ccc(S(=O)(=O)N(C)C)cc1NC(=O)c1cc(S(=O)(=O)N2CCCCC2)ccc1N1CCOCC1	0	5	23*	-4
O=C(CCN1CCCCC1)NCC[C@@H]1CC[C@@H](NC(=O)C2CC2)[C@@H](CO)O1	0	0	1	-1
CCNC(=S)NNC(=O)c1cccn(Cc2ccc(Cl)cc2Cl)c1=O	.	2	.	82*
O=c1[nH]c2ccccc2nc1/C=C/c1ccc(Cl)cc1	0	-5	9	120*
Cc1noc(C)c1S(=O)(=O)Nc1ccc2c(c1)C(=O)N([C@@H](C)CO)C[C@H](C)[C@H](CN(C)C(=O)CCCN(C)C)OCCCC[C@H](C)O2	0	-11	73*	.
Cc1noc(C)c1S(=O)(=O)Nc1ccc2c(c1)CC(=O)N([C@@H](C)CO)C[C@H](C)[C@@H](CN(C)Cc1ccc(-c3ccccc3)cc1)O2	0	.	7	48
CCOC(=O)CC(=O)Nc1cc(Cl)ccc1O	.	8	.	84*
Cc1ccc(S(=O)(=O)N2CCCCC2)cc1	0	-3	14	0
CCN1C(=O)CC(Sc2ccccc2C(=O)O)C1=O (stereo not given)	.	-1	.	159*
CO[C@@H]1CN(C)C(=O)c2cc(NC(=O)c3cc(C)on3)ccc2OC[C@H](C)N(C(=O)C2CC2)C[C@H]1C	0	-4	21*	-15
C[C@@H]1CN([C@@H](C)CO)C(=O)c2cc(NC(=O)Nc3ccccc3)ccc2O[C@H]1CN(C)Cc1ccc(-c2ccccc2)cc1	0	-1	-26	1
COc1ccc(NC(=O)N(C)C[C@H]2Oc3ccc(N(C)C)cc3CC(=O)N([C@H](C)CO)C[C@@H]2C)cc1	0	-1	16	-13
Cc1noc(C)c1S(=O)(=O)Nc1ccc2c(c1)C(=O)N([C@@H](C)CO)C[C@H](C)[C@@H](CN(C)C(=O)Nc1ccccc1)O2	-1	2	21*	.
COc1ccccc1-c1ccc([C@H]2[C@@H](CO)N(C(=O)C3CCCC3)[C@H]2C#N)cc1	0	.	36*	.
COc1ccc(C#Cc2ccc([C@@H]3[C@@H](CO)N4C(=O)CN(C(=O)NC(C)C)C[C@@H]34)cc2)cc1	0	.	-3	.
CCC(=O)NC[C@H]1N[C@H](CO)[C@@H]1c1ccc(C2=CCCC2)cc1	0	-1	.	-18
C[C@H]1CN([C@@H](C)CO)C(=O)c2cc(-c3cncnc3)cnc2O[C@H]1CN(C)C(=O)c1cccc(F)c1	-1	4	5	15
Cc1ccc(S(=O)(=O)N2C[C@@H]3[C@H]4CC[C@H](C4)[C@@H]3[C@@H](C)[C@@H]2c2ccn([Si](C(C)C)(C(C)C)C(C)C)c2)cc1	0	-1	25*	-13
O=C(C1CCC1)N1CCCc2cc(S(=O)(=O)N3CCN(c4ccccc4)CC3)ccc21	0	2	3	149*
COc1ccccc1-c1ccc2c(c1)[C@@H]1[C@@H](CCN1S(=O)(=O)c1cn(C)cn1)[C@@H](CO)N2	0	-14	0	6

Compound activity (PubChem)
